Screening data (PubChem)
Only some compounds are listed: those with a hit (about 2.4% of all), similar ones and a draw of the others.
dFosB activator = activators of delta FosB homodimer, primary screen, biochemical, fluorescence polarization, TAMRA-CDK5 oligo, single point; 340,000 compounds, 0.99% hits; purified delta FosB; percent of positive-control signal above neutral wells; activation, % at 25 µM;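 active = mean activation above about 17%, with every replicate also reaching it, limit read from the data, passing the limit was not always enough; inconclusive = only one of the two conditions met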
Target sequence (P13346 whole entry, looked up): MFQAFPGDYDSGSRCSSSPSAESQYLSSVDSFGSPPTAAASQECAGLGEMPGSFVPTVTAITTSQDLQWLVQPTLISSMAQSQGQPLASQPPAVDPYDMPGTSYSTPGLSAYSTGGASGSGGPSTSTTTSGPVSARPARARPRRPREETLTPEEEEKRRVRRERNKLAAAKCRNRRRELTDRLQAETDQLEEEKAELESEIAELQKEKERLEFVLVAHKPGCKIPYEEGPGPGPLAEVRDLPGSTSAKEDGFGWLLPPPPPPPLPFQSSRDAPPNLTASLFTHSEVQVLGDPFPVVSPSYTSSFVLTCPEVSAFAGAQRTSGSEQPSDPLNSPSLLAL
Cneo AK release = Cryptococcus neoformans cell lysis inducers, primary screen, AK release luminescence, single concentration; C. neoformans lysis, adenylate kinase release luminescence, 4 h; normalised: neutral wells 0, clomiphene wells 100; lysis activity, % at 15 µM; 360,000 compounds, 0.2% hits;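 active = mean lysis activity across replicates of at least 80%, whatever share of replicates individually reach that level; inactive = mean lysis activity below 80%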
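Signal: Adenylate kinase release luminescence | Assay system: Log-phase Cryptococcus neoformans yeast cells | Input: Cells at 5 × 10^6 per mL | Buffer or medium: Fresh YPD growth medium | Compound: Single dose | Schedule: Static 4 h at 37 °C with compound, 1 h detection | Controls: Clomiphene | Read-out: Luminescence rise reflecting yeast cell lysis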
Env fusion inh = inhibitors of HIV-1 Env-driven cell-cell fusion, primary screen, HeLa-JRFL effector, CEM21 target cells, luciferase; AID 651610, 2012; 360,000 compounds, 1.1% hits; inhibition, % at 12.3 µM;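 active = mean replicate inhibition score of at least 50 and every replicate individually at or above 50; inconclusive = only one of the two criteria met; inactive = mean below 50 and not all replicates reaching 50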;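 note: 0% = plate neutral controls and 100% = maraviroc near 300 nM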
INS-1E GSIS act = GLuc luminescence reporter in INS-1E cells, primary screen for activators of glucose-dependent secretion of insulin; AID 743287, 2014; activation, % at 16.6 µM; 370,000 compounds, 0.61% hits; INS-1E GLuc reporter insulin secretion, 2-3 h;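 active = lowest replicate activation of at least 40%, so every replicate reaches that level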;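 note: 0% = median of neutral control wells and 100% = median of IBMX positive control wells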
Rtt109 HAT inh = inhibitors of C. albicans Rtt109/Vps75 HAT, primary screen, biochemical, ThioGlo CoA-SH fluorescence, plate reader | Histone acetyltransferase RTT109 (Candida albicans (strain SC5314 / ATCC MYA-2876)), … | purified Rtt109/Vps75, 4 h | inhibition, % at 34.9 µM | 330,000 compounds, 0.16% hits | AID 540336, 2011;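 active = inhibition of at least 50% in every replicate; inconclusive = best replicate reaches 50% inhibition but some replicates fall short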
Target sequence (Q5AAJ8 whole entry, looked up): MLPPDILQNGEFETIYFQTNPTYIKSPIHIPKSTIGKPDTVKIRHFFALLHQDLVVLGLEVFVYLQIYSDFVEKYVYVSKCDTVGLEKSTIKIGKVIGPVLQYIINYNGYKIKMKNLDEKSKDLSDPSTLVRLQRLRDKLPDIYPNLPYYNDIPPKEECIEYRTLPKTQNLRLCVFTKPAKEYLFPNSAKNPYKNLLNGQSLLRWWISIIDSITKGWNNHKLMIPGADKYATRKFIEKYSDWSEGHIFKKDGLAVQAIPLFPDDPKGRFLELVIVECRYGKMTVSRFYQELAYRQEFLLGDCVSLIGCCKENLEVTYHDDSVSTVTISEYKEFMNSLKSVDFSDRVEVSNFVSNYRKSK
miR122 inh = miR-122 Renilla sensor signal increase in Huh7, primary screen, miR-122 inhibitor project, cell-based, single point, plate reader | Huh7 miR-122 Renilla luciferase sensor, 48 h; neutral wells = 0, positive control = 100 | activation (reporter increase), % at 12.5 µM | 340,000 compounds, 0.3% hits | AID 602342, 2012;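 active = mean replicate activation score at least 90 and every replicate individually at or above 90; inconclusive = only one of the two criteria met; inactive = neither criterion met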;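 note: higher luciferase means less miR-122 activity so hits act as miR-122 inhibitors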
Active calls of the source: *; u = inconclusive; x = no result shown; [ ] = another dose, or the depositor's remark.

SMILES	dFosB activator	Cneo AK release	Env fusion inh	INS-1E GSIS act	Rtt109 HAT inh	miR122 inh
COc1ccc2c3c(n(C)c2c1)[C@@H](CO)N(C(=O)c1ccccn1)CC31CCN(C)CC1	x	x	x	1.5	x	x
CCOC(=O)C1C(=O)OC(C)(C)C1C(CC)C(=O)c1c(C)cc(C)cc1C (stereo not given)	x	8.5	76.3*	-9.3	x	-5.6
CN(Cc1ccccc1)S(=O)(=O)c1ccc(NC(=S)NC(=O)C2CCCC2)cc1	-5.2	-0.7	x	-10.1	5.6	123.7*
COC(=O)Cn1cc(C#N)c2ccccc21	-0.8	-1.2	x	69.7*	-11.0	-1.9
Cc1cc(C)c2nc(N3CCN(C(=O)c4cccs4)CC3)sc2c1	-10.9	147.7*	-4.7	-12.1	22.2	x
O=C(Nc1ccccc1F)N1[C@@H]2CNC[C@H]1C2c1ccc(-c2cccnc2)cc1 (stereo not given in full)	x	x	x	0.5	x	x
COc1ccc(C2CNC(=O)C2)cc1OC1CCCC1 (stereo not given)	-1.0	2.3	6.5	45.4*	1.3	-0.3
Cc1cc(C(=O)Nc2cccc3c2O[C@H](CN(C)Cc2ccc(C(=O)O)cc2)[C@H](C)CN([C@H](C)CO)C3=O)n(C)n1	x	-2.7	x	4.0	x	-0.4[16.7 µM]
C=C(C)c1cccc(C(C)(C)NC(=O)Nc2ncccn2)c1	-8.2	-0.1	-46.7	-1.6	-9.6	0.1
Cc1ccc(-n2ncc3c(=O)n(CC(=O)Nc4cccc(Cl)c4)cnc32)cc1C	42.3*	-5.0	x	257.3*	-5.9	-2.9
CC(=O)c1sc(NC(=O)C=C(C)C)nc1C	-4.9	3.1	-42.5	x	1.3	-5.6
C[C@H](CO)N1C[C@H](C)[C@H](CN(C)C(=O)C2CCCCC2)Oc2ncc(C#Cc3ccccc3F)cc2C1=O	x	52.9	6.4[16.7 µM]	-19.9	x	5.4[16.7 µM]
Cc1ccc(N(NC(=O)C(O)(c2ccccc2)c2ccccc2)C(=O)CCl)cc1	5.1	x	70.2*	82.0*	-1.6	x
C[C@@H]1CCCCO[C@@H](CN(C)CC2CCCCC2)[C@H](C)CN([C@H](C)CO)C(=O)c2cc(NC(=O)NC3CCCCC3)ccc2O1	x	42.2	70.0*[16.7 µM]	20.9	x	-11.2[16.7 µM]
COCc1cn(CC[C@@H]2CC[C@H](NC(=O)Nc3ccc(OC)cc3)[C@@H](CO)O2)nn1	x	6.4	-13.3[16.7 µM]	6.5	x	x
C=C1CCN([C@@H](Cc2ccccc2)C(=O)Nc2ccc(OC)cc2)S(=O)(=O)c2ccccc21	-0.4	-8.9	105.4*	-12.5	10.1	1.7
C[C@@H]1CN([C@@H](C)CO)C(=O)Cc2cc(NC(=O)C3CC3)ccc2O[C@H]1CN(C)S(=O)(=O)c1cccs1	x	51.4	-3.3[16.7 µM]	5.4	x	-4.7[16.7 µM]
O=C1OCCC1Sc1nnc(-c2ccc(Cl)cc2Cl)o1 (stereo not given)	0.9	x	58.7*	-9.4	1.0	x
CC(C)(CNC(=S)NCCc1ccccc1)CNC(=S)NCCc1ccccc1	5.8	1.0	12.9	-5.7	11.7	279.8*
C[C@@H]1CCCCO[C@H](CN(C)C(=O)Nc2ccccc2)[C@@H](C)CN([C@@H](C)CO)C(=O)c2cc(NS(=O)(=O)c3ccc(F)cc3)ccc2O1	x	1.3	-107.4[16.7 µM]	2.1	x	1.0[16.7 µM]
Oc1cc2c(cc1O)C1c3ccc(O)c(O)c3OCC1(O)C2 (stereo not given)	5.5	-0.3	x	-13.9	159.3*	-6.7
C[C@@H]1CN(C)C(=O)c2cccc(N)c2O[C@@H]1CN(C)C(=O)OC(C)(C)C	x	x	x	10.1	x	x
C[C@@H]1CN([C@H](C)CO)C(=O)Cc2cc(NC(=O)CCCCCC(=O)Nc3ccccc3N)ccc2O[C@H]1CN(C)C(=O)Nc1ccccc1	x	104.9*	-0.5[16.7 µM]	-5.4	x	19.6[16.7 µM]
O=C(CCN1CCCCC1)NCC[C@@H]1CC[C@H](NC(=O)c2ccc(F)cc2)[C@@H](CO)O1	x	85.6*	u	10.2	x	x
CCn1c(SCC(=O)N2CCN(c3ccccc3)CC2)nnc1-c1cc2cc(Cl)ccc2o1	-9.2	-1.6	68.4*	x	-1.4	-3.4
SMILES	dFosB activator	Cneo AK release	Env fusion inh	INS-1E GSIS act	Rtt109 HAT inh	miR122 inh
COc1ccc(NC(=O)c2cc(S(=O)(=O)N3CCCCC3)c[nH]2)c(OC)c1	-3.2	0.4	-1.1	-20.9	10.5	-6.6
O=C(Cc1cccs1)NNC(=O)c1ccccc1Cl	-10.6	1.1	x	14.5	4.5	x
CCC(=O)N[C@@H]1CC[C@H](CC(=O)NCC2CC2)O[C@@H]1CO	x	x	x	-5.8	x	x
COc1cc(/C(C)=N\NC(=O)CSc2nc3ccccc3n2C)ccc1O	-2.4	-1.0	0.6	41.7*	-1.7	-2.2
COc1ccc(CNC(=O)C[C@@H]2C=C[C@@H](NC(=O)CN(C)C)[C@@H](CO)O2)cc1	x	-0.5	16.2[16.7 µM]	10.4	x	x
Cc1cccc(N2CCN(C(=O)c3cccc(S(=O)(=O)N4CCCCC4)c3)CC2)c1C	2.6	1.2	64.2*	x	3.4	-6.2
C[C@@H]1CN([C@H](C)CO)C(=O)c2cc(NS(=O)(=O)c3cn(C)cn3)ccc2O[C@H]1CN(C)C(=O)Nc1cccc2ccccc12	x	99.5*	x	17.1	x	0.6[16.7 µM]
O=C(CN(C1CCCCC1)S(=O)(=O)c1ccc(F)cc1)NCCCO	-5.3	0.5	x	x	0.8	3.8
O=C(CN1CCN(Cc2ccccc2F)C1=O)NC1CCCC1	3.4	-3.3	-5.0	x	-8.4	9.6
CC[n+]1ccc(/C=C/c2ccc(N(C)C)cc2)c2ccccc21	47.1*	x	22.8	-71.6	-12.5	x
Cc1ccc(-c2ccc([C@H]3[C@@H](CO)N4C(=O)CN(C(=O)c5cccnc5)C[C@H]34)cc2)cc1	x	x	x	-0.4	x	x
Cc1ccc2c(c1)N(C(C)C(=O)NCc1ccccn1)C(=O)CO2 (stereo not given)	-1.5	x	-15.8	31.7	-7.8	-2.0
Cc1nn(-c2ccccc2)c(N2CCCC2)c1/C=N/NC(=S)Nc1cc(C(F)(F)F)ccc1Cl	-10.0	-2.1	x	-5.1	1.9	0.2
Cc1ccc(C)c(S(=O)(=O)Nc2ccc3scnc3c2)c1	-9.1	-2.1	x	x	24.1	158.2*
O=C(Nc1ccc(Br)cn1)c1cccc(C(=O)Nc2ccc(Br)cn2)c1	-9.5	0.6	4.4	10.6	-9.7	x
Cc1ccc2cc(C#N)c(NCCNC(=O)C3CCC3)nc2c1C	1.6	3.0	106.0*	x	14.3	-13.0
Cc1ccc(CNc2nc(C)nc3sc4c(c23)CCC4)cc1	-4.9	-1.6	73.6*	-15.1	6.7	12.1
Cc1ccccc1N1C(S)=C(C#N)C(=O)NC12CCCCC2	2.1	2.5	14.5	-15.6	85.6*	-1.3
C[C@@H]1CN([C@@H](C)CO)C(=O)c2cc(-c3cccnc3)cnc2O[C@@H]1CN(C)C(=O)C1CCCCC1	x	x	-9.8[16.7 µM]	12.0	x	-9.7[16.7 µM]
